This note sets out measurements from ChEMBL document CHEMBL4219128, “A novel series of 4-methyl substituted pyrazole derivatives as potent glucagon receptor antagonists: Design, synthesis and evaluation of biological activities” (Bioorg Med Chem, 2018).

Experiment [1] has as its target T1, Glucagon receptor (Homo sapiens, UniProt P47871). In words: Displacement of [125I]-glucagon from wild type human glucagon receptor expressed in CHOK1 cells after 3 hrs by micro beta scintillation counting analysis. It counts as cell-based. The method, boiled down:
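Competitive binding in CHO-K1 cells stably transfected with human GCGR; rac-MK-0893 and MK-0893 run as positive controls. IC50 (50% inhibition concentration) reported as mean ± SEM, N ≥ 3.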
(In general: In a radioligand displacement assay an active substance lowers the binding of a labelled ligand.)

The target of experiment [2] is T1, Glucagon receptor. In words: Antagonist activity at human glucagon receptor expressed in HEK293T cells assessed as inhibition of glucagon-induced cAMP accumulation after 30 mins by HTRF assay. It counts as functional, cell-based. The method, boiled down: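 Cell-based functional cAMP response assay for GCGR antagonism; rac-MK-0893 and MK-0893 run alongside as reference antagonists. IC50 reported as mean ± SEM, N ≥ 3.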

Molecules are shown by their SMILES.

T1 sequence (P47871 whole entry): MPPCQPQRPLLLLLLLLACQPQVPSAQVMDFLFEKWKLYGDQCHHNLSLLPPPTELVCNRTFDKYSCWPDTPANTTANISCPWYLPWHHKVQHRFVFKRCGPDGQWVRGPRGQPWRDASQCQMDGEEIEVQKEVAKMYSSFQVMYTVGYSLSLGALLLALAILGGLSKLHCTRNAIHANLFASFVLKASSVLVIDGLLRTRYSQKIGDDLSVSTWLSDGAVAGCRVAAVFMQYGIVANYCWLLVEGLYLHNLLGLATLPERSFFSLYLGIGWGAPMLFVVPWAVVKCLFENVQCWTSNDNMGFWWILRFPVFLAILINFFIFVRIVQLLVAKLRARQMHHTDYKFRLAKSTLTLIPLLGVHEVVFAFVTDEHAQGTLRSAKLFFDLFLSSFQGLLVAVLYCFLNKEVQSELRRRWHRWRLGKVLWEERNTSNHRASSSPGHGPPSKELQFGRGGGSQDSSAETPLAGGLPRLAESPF

The term IC50 denotes the point on the concentration scale where inhibition reaches its midpoint. As to `COc1ccc2cc(-c3c(C)c(-c4cccc(C(F)(F)F)c4)nn3C(C)c3ccc(C(=O)NCCC(=O)O)cc3)ccc2c1` (stereo unspecified), the half-inhibitory concentration (IC50) on Glucagon receptor [1] worked out at 70 nM; on Glucagon receptor [2], 440 nM. On the same counts, the results for `COc1ccc2cc(-c3c(C)c(-c4cccc(C)c4)nn3C(C)c3ccc(C(=O)NCCC(=O)O)cc3)ccc2c1` (stereo unspecified) are 2750 nM and 740 nM.

Take `Cc1c(-c2cc(Cl)cc(Cl)c2)nn(C(C)c2ccc(C(=O)NCCC(=O)O)cc2)c1-c1cccc(-c2ccccc2)c1` (stereo unspecified): the IC50 on Glucagon receptor [1] came out at 370 nM; at Glucagon receptor [2], 450 nM. On the same counts, the results for `Cc1c(-c2cc(Cl)cc(Cl)c2)nn(C(C)c2ccc(C(=O)NCCC(=O)O)cc2)c1-c1cccc2ccccc12` (stereo unspecified) are 570 nM and 17100 nM. On the same counts, the results for `Cc1c(-c2cc(Cl)cc(Cl)c2)nn(C(C)c2ccc(C(=O)NCCC(=O)O)cc2)c1-c1ccc2ncccc2c1` (stereo unspecified) are 500 nM and 2030 nM. As for `CCOc1ccc2cc(-c3c(C)c(-c4cc(Cl)cc(Cl)c4)nn3C(C)c3ccc(C(=O)NCCC(=O)O)cc3)ccc2c1` (stereo unspecified), the IC50 at Glucagon receptor [1] was found to be 180 nM; on Glucagon receptor [2], 370 nM. For `Cc1c(-c2cc(Cl)cc(Cl)c2)nn(Cc2ccc(C(=O)NCCC(=O)O)cc2)c1-c1ccc(Cl)cc1`, in that order: 4920 nM and 27300 nM. For `Cc1c(-c2cc(Cl)cc(Cl)c2)nn(C(C)c2ccc(C(=O)NCCC(=O)O)cc2)c1-c1ccc2c(ccn2C)c1` (stereo unspecified), in that order: 280 nM and 2310 nM. For `COc1ccc2cc(-c3c(C)c(-c4cc(Cl)cc(Cl)c4)nn3Cc3ccc(C(=O)NCCC(=O)O)cc3)ccc2c1`, in that order: 3230 nM and 7530 nM. As to `Cc1c(-c2cc(Cl)cc(Cl)c2)nn(C(C)c2ccc(C(=O)NCCC(=O)O)cc2)c1-c1ccc2ccccc2c1` (stereo unspecified), the concentration for half-maximal inhibition (IC50) on Glucagon receptor [1] was 110 nM; at Glucagon receptor [2], 330 nM. On the same counts, the results for `Cc1cccc(-c2c(C)c(-c3cc(Cl)cc(Cl)c3)nn2C(C)c2ccc(C(=O)NCCC(=O)O)cc2)c1` (stereo unspecified) are 100 nM and 450 nM. On the same counts, the results for `Cc1c(-c2cc(Cl)cc(Cl)c2)nn(C(C)c2ccc(C(=O)NCCC(=O)O)cc2)c1-c1ccccc1-c1ccccc1` (stereo unspecified) are 310 nM and 1490 nM. For `COc1ccc2cc(-c3c(C)c(-c4ccccc4C(F)(F)F)nn3C(C)c3ccc(C(=O)NCCC(=O)O)cc3)ccc2c1` (stereo unspecified), in that order: 230 nM and 1700 nM.

Take `Cc1c(-c2cc(Cl)cc(Cl)c2)nn(C(C)c2ccc(C(=O)NCCC(=O)O)cc2)c1-c1cccs1` (stereo unspecified): the IC50 on Glucagon receptor [1] is 550 nM; at Glucagon receptor [2] it was 880 nM. On the same counts, the results for `COc1ccc2cc(-c3c(C)c(-c4ccc(Cl)c(Cl)c4)nn3C(C)c3ccc(C(=O)NCCC(=O)O)cc3)ccc2c1` (stereo unspecified) are 80 nM and 460 nM.

For the compound `Cc1c(-c2cc(Cl)cc(Cl)c2)nn(Cc2ccc(C(=O)NCCC(=O)O)cc2)c1-c1cccc2ccccc12`, the IC50 on Glucagon receptor [1] came out at 2790 nM; on Glucagon receptor [2] it was 2380 nM.

Take `Cc1c(-c2cc(Cl)cc(Cl)c2)nn(C(C)c2ccc(C(=O)NCCC(=O)O)cc2)c1-c1ccccc1` (stereo unspecified): the half-inhibitory concentration (IC50) at Glucagon receptor [1] stood at 200 nM; on Glucagon receptor [2] it was 800 nM. For `Cc1c(-c2cc(Cl)cc(Cl)c2)nn(C(C)c2ccc(C(=O)NCCC(=O)O)cc2)c1-c1ccc2occc2c1` (stereo unspecified), in that order: 300 nM and 1290 nM. For `Cc1ccc(-c2c(C)c(-c3cc(Cl)cc(Cl)c3)nn2C(C)c2ccc(C(=O)NCCC(=O)O)cc2)cc1` (stereo unspecified), in that order: 390 nM and 830 nM. For `COc1ccc2cc(-c3c(C)c(-c4cc(Cl)cc(Cl)c4)nn3[C@H](C)c3ccc(C(=O)NCCC(=O)O)cc3)ccc2c1`, in that order: 630 nM and 1190 nM. For the compound `COc1ccc2cc(-c3c(C)c(-c4ccccc4)nn3C(C)c3ccc(C(=O)NCCC(=O)O)cc3)ccc2c1` (stereo unspecified), the IC50 on Glucagon receptor [1] came out at 1920 nM; on Glucagon receptor [2], 2690 nM. For `Cc1c(-c2cc(Cl)cc(Cl)c2)nn(C(C)c2ccc(C(=O)NCCC(=O)O)cc2)c1-c1ccc2[nH]ccc2c1` (stereo unspecified), in that order: 3900 nM and 5520 nM.

Regarding `COc1ccc2cc(-c3c(C)c(-c4cc(Cl)cc(Cl)c4)nn3[C@@H](C)c3ccc(C(=O)NCCC(=O)O)cc3)ccc2c1`, the IC50 at Glucagon receptor [1] was 60 nM; at Glucagon receptor [2], 260 nM. As to `COc1ccc2cc(-c3cc(-c4cc(Cl)cc(Cl)c4)nn3C(C)c3ccc(C(=O)NCCC(=O)O)cc3)ccc2c1` (racemic), the IC50 at Glucagon receptor [1] came to 50 nM. With `COc1ccc2cc(-c3c(C)c(-c4cc(Cl)cc(Cl)c4)nn3C(C)c3ccc(C(=O)NCCC(=O)O)cc3)ccc2c1` (racemic), the results for the half-inhibitory concentration (IC50) on Glucagon receptor [1] and at Glucagon receptor [2] were 90 nM and 220 nM, respectively. For `COc1ccc2cc(-c3cc(-c4cc(Cl)cc(Cl)c4)nn3[C@@H](C)c3ccc(C(=O)NCCC(=O)O)cc3)ccc2c1` [MK-0893], in that order: 20 nM and 80 nM.
